Data as given in ChEMBL document CHEMBL1151811, “Isolation, structure elucidation, and biological activity of virgineone from Lachnum Wirgineum using the genome-wide Candida albicans fitness test” (2009).
Converted amounts (≈) assume the structure as drawn. The source made the active and inactive calls. The rule behind the calls is not given here.

Tests used:
Clavispora lusitaniae = assay: Antifungal activity against Candida lusitaniae MY1396 after 20 hrs; type: functional; details: MY1396, 20 h
Outline: (§1)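 Broth MIC with cells seeded at 10⁵ cfu/mL and exposed to 2-fold serial compound dilutions in growth medium, 37 °C for 20 h. MIC taken as the minimum inhibitory concentration.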

Pichia kudriavzevii = assay: Antifungal activity against Candida krusei ATCC 6258 after 20 hrs; type: functional; details: ATCC 6258, 20 h
Outline: (§2)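 Broth MIC. Cells inoculated at 10⁵ cfu/mL in growth medium with 2-fold serial dilutions of compound. Incubated 20 h at 37 °C. MIC taken as minimum inhibitory concentration. For line 2 the medium held 50% mouse serum.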

Aspergillus fumigatus [1] = assay: Antifungal activity against Aspergillus fumigatus MF5568 after 20 hrs; type: functional; details: MF5568, 20 h; outline: as §1
Aspergillus fumigatus [2] = assay: Antifungal activity against Aspergillus fumigatus MF5568 in presence of 50% human serum after 20 hrs; type: functional; details: MF5568, 20 h; outline: as §1
[3] = system: Trichophyton mentagrophytes; assay: Antifungal activity against Trichophyton mentagrophytes MF7004 after 20 hrs; type: functional; details: MF7004, 20 h; outline: as §1
Staphylococcus aureus = assay: […] activity against Staphylococcus aureus MB2865; type: functional
Candida albicans [4] = assay: Antifungal activity against Candida albicans MY1055 infected in DBA/2 mouse assessed as mouse mortality at 100 mg/kg, ip twice daily measured after 4 days postinfection; type: functional; details: route intraperitoneal
Outline: (§3)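 Mice infected iv via lateral tail vein with C. albicans MY1055 at 2.51 × 10⁴ cfu/mouse. Five DBA/2 mice per group, dosed ip twice daily; compound formulated in 5% DMSO in sterile distilled water. Mortality and general health observed for 4 days after challenge.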

Candida albicans [5] = assay: Antifungal activity against Candida albicans MY1055 infected in DBA/2 mouse assessed as mouse mortality at 50 mg/kg, ip twice daily measured after 4 days postinfection; type: functional; details: route intraperitoneal; outline: as §3
Candida albicans [6] = assay: Antifungal activity against Candida albicans MY1055 infected in DBA/2 mouse assessed as reduction in fugal CFU treated mouse twice daily measured after 4 days postinfection; type: functional, organism-based
Outline: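 DBA/2 mice (5 per group) were infected iv via lateral tail vein with 2.51 × 10⁴ cfu/mouse. They were dosed ip twice daily at 100 or 50 mg/kg in 5% DMSO/sterile water. On day 4, kidneys were homogenized in saline, diluted 10-fold serially, plated on SDA and incubated at 35 °C for 30–48 h. Cfu/g kidney were compared with sham-treated controls by paired two-tailed t-test.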

Nakaseomyces glabratus = assay: Antifungal activity against Candida glabrata MY1381 after 20 hrs; type: functional; details: MY1381, 20 h; outline: as §2
Candida parapsilosis = assay: Antifungal activity against Candida parapsilosis ATCC 22019 after 20 hrs; type: functional; details: Lodderomyces parapsilosis, ATCC 22019, 20 h; outline: as §2
Candida albicans [7] = assay: Antifungal activity against Candida albicans MY1055 after 20 hrs; type: functional; details: MY1055, 20 h; outline: as §2
Candida albicans [8] = assay: Antifungal activity against Candida albicans MY1055 in presence of 50% mouse serum after 20 hrs; type: functional; details: MY1055, 20 h; outline: as §2

## CC(CCCCCCCCC(=O)CCCCCCCCCC(O)CO[C@@H]1O[C@H](CO)[C@@H](O)[C@H](O)[C@@H]1O)C(=O)C1=C(O)C(Cc2ccc(O)cc2)NC1=O (stereo partly drawn) [VIRGINEONE]
Clavispora lusitaniae
  MIC: 4 µg/mL (≈ 5.33 µM)
Pichia kudriavzevii
  MIC: 16 µg/mL (≈ 21.3 µM)
Aspergillus fumigatus [1]
  MIC: 8 µg/mL (≈ 10.7 µM)
Aspergillus fumigatus [2]
  MIC: > 32 µg/mL
[3]
  MIC: 8 µg/mL (≈ 10.7 µM)
Staphylococcus aureus
  MIC: 16 µg/mL (≈ 21.3 µM)
Candida albicans [4]
  Activity: 100%
Candida albicans [5]
  Activity: 40%
Candida albicans [6]
  Activity: inactive
Nakaseomyces glabratus
  MIC: 8 µg/mL (≈ 10.7 µM)
Candida parapsilosis
  MIC: 8 µg/mL (≈ 10.7 µM)
Candida albicans [7]
  MIC: 8 µg/mL (≈ 10.7 µM)
Candida albicans [8]
  MIC: > 32 µg/mL

## CC[C@H](C)C[C@H](C)CCCCCCCCC(=O)N[C@H]1C[C@@H](O)[C@@H](NCCN)NC(=O)[C@@H]2[C@@H](O)CCN2C(=O)[C@H]([C@H](O)CCN)NC(=O)[C@H]([C@H](O)[C@@H](O)c2ccc(O)cc2)NC(=O)[C@@H]2C[C@@H](O)CN2C(=O)[C@H]([C@@H](C)O)NC1=O [CASPOFUNGIN]
Clavispora lusitaniae
  MIC: < 0.03 µg/mL
Pichia kudriavzevii
  MIC: 1 µg/mL (≈ 0.915 µM)
Aspergillus fumigatus [1]
  MIC: 32 µg/mL (≈ 29.3 µM)
Aspergillus fumigatus [2]
  MIC: 32 µg/mL
[3]
  MIC: 32 µg/mL (≈ 29.3 µM)
Staphylococcus aureus
  MIC: > 32 µg/mL
Nakaseomyces glabratus
  MIC: 0.25 µg/mL (≈ 0.229 µM)
Candida parapsilosis
  MIC: 0.5 µg/mL (≈ 0.457 µM)
Candida albicans [7]
  MIC: 0.5 µg/mL (≈ 0.457 µM)
Candida albicans [8]
  MIC: 0.25 µg/mL
